Results on 14 molecules are retold here after ChEMBL document CHEMBL4422626, “Optimization of novel benzofuro[3,2-b]pyridin-2(1H)-one derivatives as dual inhibitors of BTK and PI3Kδ” (Eur J Med Chem, 2019).

pIC50: −log10 of the molar value. Active and inactive are the calls of the source. No cut-off for these calls is given here. Some results are limits rather than exact numbers.

The test system of test [1] is Ramos. Description: Antiproliferative activity against human Ramos cells after 48 hrs by CCK8 assay. In kind it is functional, cell-based. The procedure, abridged:
(§1)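 Raji and Ramos cells grown in RPMI1640 or IMDM with 10% FBS, 37 °C, 5% CO2. Seeded at 3000-5000 cells/well and left 12-24 h before dosing. Several compound concentrations given for 48 h. CCK-8 then added for 4 h and OD read at 450 nm. IC50 is the concentration giving 50% cell death versus control, calculated from inhibition ratios.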
(In general: Tetrazolium dyes change colour on reduction, which living cells bring about.)

Test [2] addresses T1, Tyrosine-protein kinase BTK (Homo sapiens, UniProt Q06187). Description: Inhibition of BTK (unknown origin) by ADP-gloassay. (ADP-Glo first removes unused ATP, then detects ADP through luciferase.)
Test [3] relates to Raji. The test is described as follows: Antiproliferative activity against human Raji cells after 48 hrs by CCK8 assay. In kind it is functional, cell-based. The procedure, abridged: as §1
Test [4] addresses T1, Tyrosine-protein kinase BTK. Particulars: at 200 nM.
The target in test [5] is T2, Phosphatidylinositol 4,5-bisphosphate 3-kinase catalytic subunit delta isoform (Homo sapiens) (UniProt O00329).
T2 sequence (whole entry): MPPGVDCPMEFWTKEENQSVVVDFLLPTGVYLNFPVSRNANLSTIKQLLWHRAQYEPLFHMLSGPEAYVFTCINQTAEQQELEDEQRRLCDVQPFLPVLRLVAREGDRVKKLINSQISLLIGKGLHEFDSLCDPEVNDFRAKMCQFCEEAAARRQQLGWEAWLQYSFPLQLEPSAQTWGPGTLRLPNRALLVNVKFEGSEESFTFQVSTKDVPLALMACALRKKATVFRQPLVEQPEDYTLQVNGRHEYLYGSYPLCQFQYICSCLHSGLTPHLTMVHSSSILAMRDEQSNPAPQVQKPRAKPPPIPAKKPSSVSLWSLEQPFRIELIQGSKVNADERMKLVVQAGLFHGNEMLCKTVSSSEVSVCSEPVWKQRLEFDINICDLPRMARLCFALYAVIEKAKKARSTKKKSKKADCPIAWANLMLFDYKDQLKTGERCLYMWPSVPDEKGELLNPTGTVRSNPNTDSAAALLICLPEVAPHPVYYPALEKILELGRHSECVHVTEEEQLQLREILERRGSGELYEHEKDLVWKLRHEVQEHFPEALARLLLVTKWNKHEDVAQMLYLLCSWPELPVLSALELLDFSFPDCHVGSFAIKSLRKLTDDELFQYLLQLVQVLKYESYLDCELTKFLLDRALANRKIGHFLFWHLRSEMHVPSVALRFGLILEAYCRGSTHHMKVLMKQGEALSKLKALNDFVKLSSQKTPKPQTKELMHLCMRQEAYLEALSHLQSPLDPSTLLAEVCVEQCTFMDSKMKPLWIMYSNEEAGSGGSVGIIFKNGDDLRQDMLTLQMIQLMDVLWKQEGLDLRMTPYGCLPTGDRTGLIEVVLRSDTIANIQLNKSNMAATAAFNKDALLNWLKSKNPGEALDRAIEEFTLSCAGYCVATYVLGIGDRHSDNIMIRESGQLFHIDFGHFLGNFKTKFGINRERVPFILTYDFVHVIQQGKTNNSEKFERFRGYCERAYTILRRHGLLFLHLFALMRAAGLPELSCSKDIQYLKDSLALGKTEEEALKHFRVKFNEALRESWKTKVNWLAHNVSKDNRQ
Description: Inhibition of PI3Kdelta (unknown origin) at 200 nM by ADP-gloassay relative to control. The procedure, abridged: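 PI3Kδ was tested with the PI3K-Glo Class I Profiling Kit and a luminescence read-out, following the manufacturer's protocol. Each compound was tested at a single concentration of 200 nM and expressed as percent inhibition versus control.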

The target of test [6] is T3, Phosphatidylinositol 4,5-bisphosphate 3-kinase catalytic subunit delta isoform (Homo sapiens, UniProt O00329).
T3 sequence (O00329 whole entry): T2 sequence (whole entry)
The test is described as follows: Inhibition of PI3Kdelta (unknown origin) by ADP-gloassay. A digest of the protocol: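 PI3K isoform activity was measured with the PI3K-Glo Class I Profiling Kit, a luminescent ADP-Glo-type read-out, following the manufacturer's protocol.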

Test [7] has as its system Ramos. The test is described as follows: Cell cycle arrest in human Ramos cells assessed as accumulation at G0/G1 phase at 5 uM after 48 hrs by propidium iodide staining based flow cytometric analysis (reference value: 24.65%). In kind it is functional.
Test [8] has as its target T2, Phosphatidylinositol 4,5-bisphosphate 3-kinase catalytic subunit delta isoform (Homo sapiens). The test is described as follows: Inhibition of PI3Kdelta in human Ramos cells assessed as reduction in mTOR phosphorylation at Ser2481 residues at 0.25 to 1 uM after 4 hrs by Western blot analysis. It is filed as cell-based. The procedure, abridged:
(§2)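 Ramos cells pretreated with compound for 4 h, then stimulated or not with anti-human IgM F(ab')2. Cells were washed in PBS and lysed on ice for 0.5 h in Tris-Cl pH 6.8/SDS/glycerol/β-mercaptoethanol/PMSF/NaF/DTT buffer, then heated. Protein was quantified by BCA, with equal amounts run on 12% SDS-PAGE and semi-dry blotted to PVDF. Primary antibodies overnight at 4 °C, HRP secondary 1 h at 37 °C, ECL detection on film.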

Test [9] deals with Ramos. The test is described as follows: Induction of apoptosis in human Ramos cells assessed as necrotic cells at 5 uM after 48 hrs by Annexin-V-FITC/propidium iodide staining based flow cytometric analysis (reference value: 1.11%). In kind it is functional. For orientation: A flow cytometer gives signals particle by particle.
For test [10], the system named is Ramos. The test is described as follows: Cell cycle arrest in human Ramos cells assessed as accumulation at S phase at 5 uM after 48 hrs by propidium iodide staining based flow cytometric analysis (reference value: 71.08%). It is filed as functional.
Test [11] relates to Ramos. The test is described as follows: Induction of apoptosis in human Ramos cells assessed as viable cells at 5 uM after 48 hrs by Annexin-V-FITC/propidium iodide staining based flow cytometric analysis (reference value: 96.83%). In kind it is functional. The settings on record: read-out: Activity.
The test system of test [12] is Ramos. The test is described as follows: Cell cycle arrest in human Ramos cells assessed as accumulation at G2/M phase at 5 uM after 48 hrs by propidium iodide staining based flow cytometric analysis (reference value: 4.26%). It is filed as functional.
Test [13] concerns Ramos. The test is described as follows: Induction of apoptosis in human Ramos cells assessed as late apoptotic cells at 5 uM after 48 hrs by Annexin-V-FITC/propidium iodide staining based flow cytometric analysis (reference value: 0.98%). In kind it is functional.
Test [14] has as its target T2, Phosphatidylinositol 4,5-bisphosphate 3-kinase catalytic subunit delta isoform (Homo sapiens). Description: Inhibition of PI3Kdelta in human Ramos cells assessed as reduction in Akt phosphorylation at Ser473 residues at 0.25 to 1 uM after 4 hrs by Western blot analysis. It is filed as cell-based. A digest of the protocol: as §2
In test [15] the test system is Ramos. The test is described as follows: Cell cycle arrest in human Ramos cells assessed as accumulation at apoptotic phase at 5 uM after 48 hrs by propidium iodide staining based flow cytometric analysis (reference value: 5.03%). In kind it is functional.
Test [16] relates to Ramos. The test is described as follows: Induction of apoptosis in human Ramos cells assessed as early apoptotic cells at 5 uM after 48 hrs by Annexin-V-FITC/propidium iodide staining based flow cytometric analysis (reference value: 1.08%). It is filed as functional.
Test [17] deals with Raji. The test is described as follows: Antiproliferative activity against human Raji cells at 5 uM after 24 hrs by CCK8 assay. It is filed as functional, cell-based. A digest of the protocol:
(§3)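 Raji (Burkitt lymphoma) cells in RPMI1640 or IMDM with 10% FBS, 37 °C, 5% CO2; seeded 3000-5000 cells/well, preincubated 12-24 h, then exposed to compound. Cells collected at different times and viability read by CCK-8 (4 h incubation, OD 450 nm).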

The subject of test [18] is Raji. The test is described as follows: Antiproliferative activity against human Raji cells at 5 uM up to 24 hrs by CCK8 assay. It is filed as functional, cell-based. A digest of the protocol: as §3

T1 sequence (Q06187 whole entry): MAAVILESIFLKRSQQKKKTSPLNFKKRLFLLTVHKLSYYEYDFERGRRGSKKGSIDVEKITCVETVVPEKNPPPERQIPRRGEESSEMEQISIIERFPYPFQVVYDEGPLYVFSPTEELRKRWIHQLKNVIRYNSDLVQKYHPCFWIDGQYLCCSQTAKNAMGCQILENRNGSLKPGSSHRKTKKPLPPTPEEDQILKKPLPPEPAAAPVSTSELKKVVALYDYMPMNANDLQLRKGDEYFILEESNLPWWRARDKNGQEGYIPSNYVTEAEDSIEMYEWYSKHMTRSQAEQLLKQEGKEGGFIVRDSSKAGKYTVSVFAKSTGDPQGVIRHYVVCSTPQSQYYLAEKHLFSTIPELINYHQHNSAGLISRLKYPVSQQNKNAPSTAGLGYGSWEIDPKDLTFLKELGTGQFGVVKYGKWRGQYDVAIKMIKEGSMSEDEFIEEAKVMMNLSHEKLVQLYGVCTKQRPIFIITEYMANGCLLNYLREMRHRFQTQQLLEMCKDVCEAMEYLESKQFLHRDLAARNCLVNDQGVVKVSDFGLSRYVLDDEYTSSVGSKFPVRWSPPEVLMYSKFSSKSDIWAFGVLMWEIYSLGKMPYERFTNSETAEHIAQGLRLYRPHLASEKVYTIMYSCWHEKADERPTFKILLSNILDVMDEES

Regarding `C=CC(=O)Nc1cccc(-n2c(=O)ccc3oc4ccc(-c5ccc(OC)nc5)cc4c32)c1`, the pIC50 – broadly, the IC50 on a negative log10 scale, so that one unit is a factor of ten – with Ramos [1] was 5.89; in test [2], 7.10; with Raji [3] it was 5.62. In addition, the results for the inhibition in test [4] and in test [5] were 67.3% and 11.3%, respectively.

Molecule `CN(C)CC(=O)Nc1ccc(-n2c(=O)ccc3oc4ccc(C5CCN(C(=O)OC(C)(C)C)CC5)cc4c32)cc1` gave a pIC50 in the test with Raji [3] of 5.15. For the same molecule, the inhibition (as a rule, the change of the read-out against control, counted positive when it falls) in test [4] was found to be 49.2%. Moreover, the inhibition entry in test [5] is “inactive”.

As to `CN(C)CC(=O)Nc1ccc(-n2c(=O)ccc3oc4ccc(-c5cccnc5)cc4c32)cc1`, the pIC50 was 5.46 in the test on Ramos [1], 7.30 in test [2] and 5.15 in the test with Raji [3]. In [4], this molecule yielded an inhibition of 63.4%. Further, the inhibition result in [5] was “inactive”.

As to `CN(C)CC(=O)Nc1ccc(-n2c(=O)ccc3oc4ccc(C5CCNCC5)cc4c32)cc1`, in the test on Raji [3], the negative logarithm of the IC50 (pIC50) was 5.62. The inhibition in test [4] was determined as 33.1%. Besides, the inhibition result in test [5] was “inactive”.

For the molecule `C=CC(=O)Nc1ccc(-n2c(=O)ccc3oc4ncc(-c5cccnc5)cc4c32)cc1`, the pIC50 in the test on Ramos [1] was 5.88; in the test on Raji [3], 5.13; in test [6] it was 6.00. The inhibition was 38.7% in test [4] and 34.2% in [5].

On to `C=CC(=O)Nc1cccc(-n2c(=O)ccc3oc4ccc(-c5ccc(F)nc5)cc4c32)c1`, for which the pIC50 in the test on Ramos [1] was 5.73; in the test on Raji [3], 5.66; in [6], 6.04. The same molecule had an inhibition in test [5] of 34%.

Consider `Cn1c(=O)n(-c2ccc(C(C)(C)C#N)cc2)c2c3cc(-c4cnc5ccccc5c4)ccc3ncc21` [DACTOLISIB], for which the Activity in the test on Ramos [7] is reported as 59.66%; in the test with Ramos [9], 0.64%; in the test with Ramos [10] it was 35.34%; in the test on Ramos [12] it was 5%; in the test on Ramos [13], 40.03%; in the test with Ramos [15], 58.92%. Besides, the Activity in the test with Ramos [16] turned out to be 53.54%. Besides, the inhibition result in test [8] and in test [14] was “Active” in each case. Also, the viability at 5 µM in the test on Ramos [11] stood at 5.78%. In addition, the negative logarithm of the IC50 (pIC50) is 8.17 in the test with Ramos [1] and 6.66 in the test with Raji [3].

As to `CN(C)CC(=O)Nc1ccc(-n2c(=O)ccc3oc4ccc(-c5ccc(O)cc5)cc4c32)cc1`, the results for the negative-log IC50 (pIC50) (in test [2]; in the test on Raji [3]) were 6.82 and 5.74, respectively. This molecule also gave an inhibition in [4] of 51.7%. The inhibition entry in [5] was “inactive”.

For `COc1ccc(-c2cnc3oc4ccc(=O)n(-c5ccc(NC(=O)CN(C)C)cc5)c4c3c2)cn1`, the results for the negative logarithm of the IC50 (pIC50) (in test [2]; in the test with Raji [3]) were 6.82 and below 4.40, respectively. The inhibition in test [4] stood at 58.8%. In test [5], the inhibition result was “inactive”.

`COc1ccc(-c2cnc3oc4ccc(=O)n(-c5ccc(NC(=O)CN6CCNCC6)cc5)c4c3c2)cn1` had a negative logarithm of the IC50 (pIC50) in the test with Raji [3] of 4.47. In addition, the inhibition in test [4] is 32%. Also, the inhibition entry in test [5] was “inactive”.

Take `COc1ccc(-c2cnc3oc4ccc(=O)n(-c5ccc(NC(=O)CN6CCCCC6)cc5)c4c3c2)cn1`: the negative logarithm of the IC50 (pIC50) in [2] is 6.90; in the test on Raji [3], below 4.40. In test [4], the inhibition is 55%. Also, in [5], the inhibition result is “inactive”.

Regarding `C=CC(=O)N1CCC[C@@H](n2nc(-c3ccc(Oc4ccccc4)cc3)c3c(N)ncnc32)C1` [IBRUTINIB], the Activity in the test on Ramos [7] is reported as 30.5%; in the test on Ramos [9] it was 0.37%; with Ramos [10] it was 65.18%; in the test on Ramos [12] it was 4.26%; with Ramos [13], 2.71%; in the test on Ramos [15] it was 4.33%. Further, the Activity in the test on Ramos [16] came out at 5.12%. In addition, the viability at 5 µM in the test on Ramos [11] was 91.8%. This molecule gave a pIC50 in the test with Ramos [1] of 5.24. In addition, in the test with Raji [17], the result was Active. For the same molecule, the outcome in the test with Raji [18] was inactive.

Consider `C=CC(=O)Nc1ccc(-n2c(=O)ccc3oc4ccc(-c5ccc(F)nc5)cc4c32)cc1`, for which the pIC50 in the test with Ramos [1] was 5.78; in the test with Raji [3], 5.14; in test [6], 5.90. Besides, the inhibition in test [4] worked out at 32.1%; in [5], 31.7%.

`CN(C)CC(=O)Nc1ccc(-n2c(=O)ccc3oc4ccc(-c5cccc6[nH]ccc56)cc4c32)cc1` had a pIC50 with Raji [3] of 4.73. The molecule further returned an inhibition in test [4] of 47.2%. The inhibition entry in [5] was “inactive”.
